{
  "source": "ChEMBL document CHEMBL4673340",
  "about": "(J Med Chem, 2020)",
  "key": {"[1]": {"assay": "Half life in Sprague-Dawley rat at 2 mg/kg, iv by LC-MS/MS analysis", "format": "ADME, organism-based", "conditions": "in vivo", "procedure,_shortened": "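Sprague-Dawley rats (n=3) get 2 mg/kg iv formulated in 38% DMA in water. Plasma is protein-precipitated and quantified by LC–MS/MS (C18, acetonitrile/0.1% formic acid gradient). Parameters are means of the three rats.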"}, "[2]": {"assay": "Clearance in ICR mouse at 1 mg/kg, iv by LC-MS/MS analysis", "format": "ADME, organism-based", "conditions": "in vivo", "procedure,_shortened": "(§1)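 Male/female unspecified ICR mice, n=3 per route. Intravenous 1 mg/kg in 5% DMA in water; oral 10 mg/kg in 0.5% MC. Plasma is processed by protein precipitation and analysed by LC–MS/MS using an acetonitrile/0.1% formic acid gradient. Values are means of the three animals.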"}, "[3]": {"assay": "Apparent permeability from apical to basolateral side in human Caco-2 cells", "format": "ADME, cell-based"}, "[4]": {"assay": "Antiproliferation activity against human UWB1289 cells expressing BRCA1 mutant incubated for 7 days by CellTiter-Glo luminescent cell viability assay", "format": "functional, cell-based", "conditions": "UWB1289, 168 h", "procedure,_shortened": "(§2)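 Seeding density is set per line for log growth over 7 days. Cells attach 16 h, then are treated in duplicate with a 10-point dilution series for 7 days. CellTiter-Glo luminescence (ATP) is read, and viability is expressed relative to mock-treated control. EC50 is the mean of three independent experiments run in triplicate.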"}, "[5]": {"assay": "AUC (0 to infinity) in ICR mouse at 10 mg/kg, po by LC-MS/MS analysis", "format": "ADME, organism-based", "set-up": "time infinity, route oral, dose 10 mg/kg", "conditions": "in vivo", "procedure,_shortened": "as §1"}, "HCC1395": {"tested_on": "HCC1395", "assay": "Antiproliferation activity against human HCC1395 cells expressing BRCA1 mutant incubated for 7 days by CellTiter-Glo luminescent cell viability assay", "format": "functional, cell-based", "conditions": "HCC1395, 168 h", "procedure,_shortened": "as §2"}, "Cytochrome P450 2D6": {"target": "Cytochrome P450 2D6 (Homo sapiens, UniProt P10635)", "sequence (P10635 whole entry)": "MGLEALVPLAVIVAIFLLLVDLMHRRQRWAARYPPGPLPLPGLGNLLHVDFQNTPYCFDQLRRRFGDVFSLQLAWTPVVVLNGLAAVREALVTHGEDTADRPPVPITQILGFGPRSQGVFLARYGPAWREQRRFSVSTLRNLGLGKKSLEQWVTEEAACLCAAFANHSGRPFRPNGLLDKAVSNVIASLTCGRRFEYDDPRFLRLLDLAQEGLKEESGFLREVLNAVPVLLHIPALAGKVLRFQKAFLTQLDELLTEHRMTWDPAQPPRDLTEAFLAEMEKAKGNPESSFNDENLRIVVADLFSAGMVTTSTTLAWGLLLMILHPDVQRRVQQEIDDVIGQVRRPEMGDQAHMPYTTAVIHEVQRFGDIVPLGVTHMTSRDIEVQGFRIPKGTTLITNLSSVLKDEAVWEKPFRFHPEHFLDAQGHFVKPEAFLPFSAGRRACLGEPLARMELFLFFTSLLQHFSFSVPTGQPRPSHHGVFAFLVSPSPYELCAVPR", "assay": "Inhibition of CYP2D6 (unknown origin)", "format": "ADME"}, "[6]": {"assay": "AUC ( 0 to infinity) in Sprague-Dawley rat at 5 mg/kg, po by LC-MS/MS analysis", "conditions": "in vivo"}, "[7]": {"assay": "Unbound fraction in dog plasma", "format": "ADME, cell-free, Canis lupus familiaris"}, "[8]": {"assay": "Drug level in C57BL/6 mouse plasma at 10 mg/kg, po after 4 hrs", "format": "ADME, organism-based", "procedure,_shortened": "(§3)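 C57BL/6 mice (n=3) dosed orally at 10 mg/kg in 0.5% MC. Plasma and brain are sampled at 1, 2 and 4 h. Brain is homogenized in 3 volumes of saline, then acetonitrile protein precipitation; plasma is likewise precipitated. Both are analysed by LC–MS/MS and reported as means.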"}, "[9]": {"assay": "Unbound fraction in mouse plasma", "format": "ADME, cell-free"}, "[10]": {"assay": "Ratio of drug level in brain to plasma of C57BL/6 mouse brain at 10 mg/kg, po after 2 hrs", "format": "ADME, organism-based", "procedure,_shortened": "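C57BL/6 mice were given 10 mg/kg po in 0.5% MC and sampled at 1, 2 and 4 h. Brain was homogenized in 3 volumes of saline, and brain and plasma were protein-precipitated with acetonitrile, then measured by LC-MS/MS. Brain (ng/g) was expressed as a percentage of plasma (ng/mL). Values are means of three mice.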"}, "[11]": {"assay": "Drug level in C57BL/6 mouse brain at 10 mg/kg, po after 2 hrs", "format": "ADME, organism-based", "conditions": "read-out: Drug uptake", "procedure,_shortened": "as §3"}, "[12]": {"assay": "Volume of distribution at steady state in Beagle dog at 1 mg/kg, iv by LC-MS/MS analysis", "format": "ADME, organism-based, Canis lupus familiaris", "conditions": "in vivo, read-out: Vdss", "procedure,_shortened": "(§4)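 Beagle dogs, three per group. iv 1 mg/kg in 25% DMA in water; oral 2 mg/kg. Values are means of three dogs.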"}, "[13]": {"assay": "Half life in Beagle dog at 2 mg/kg, po by LC-MS/MS analysis", "format": "ADME, organism-based, Canis lupus familiaris", "conditions": "in vivo", "procedure,_shortened": "(§5)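 Three Beagle dogs; iv dose 1 mg/kg in 25% DMA in water; oral dose 2 mg/kg in 0.5% CMC-Na. Plasma drug concentrations are measured by LC–MS/MS. Values are the mean of three dogs.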"}, "[14]": {"assay": "Clearance in dog liver microsomes", "format": "ADME, Canis lupus familiaris, Microsome", "conditions": "read-out: CLH"}, "[15]": {"target": "Solute carrier organic anion transporter family member 1B1 (Homo sapiens, UniProt Q9Y6L6)", "sequence (Q9Y6L6 whole entry)": "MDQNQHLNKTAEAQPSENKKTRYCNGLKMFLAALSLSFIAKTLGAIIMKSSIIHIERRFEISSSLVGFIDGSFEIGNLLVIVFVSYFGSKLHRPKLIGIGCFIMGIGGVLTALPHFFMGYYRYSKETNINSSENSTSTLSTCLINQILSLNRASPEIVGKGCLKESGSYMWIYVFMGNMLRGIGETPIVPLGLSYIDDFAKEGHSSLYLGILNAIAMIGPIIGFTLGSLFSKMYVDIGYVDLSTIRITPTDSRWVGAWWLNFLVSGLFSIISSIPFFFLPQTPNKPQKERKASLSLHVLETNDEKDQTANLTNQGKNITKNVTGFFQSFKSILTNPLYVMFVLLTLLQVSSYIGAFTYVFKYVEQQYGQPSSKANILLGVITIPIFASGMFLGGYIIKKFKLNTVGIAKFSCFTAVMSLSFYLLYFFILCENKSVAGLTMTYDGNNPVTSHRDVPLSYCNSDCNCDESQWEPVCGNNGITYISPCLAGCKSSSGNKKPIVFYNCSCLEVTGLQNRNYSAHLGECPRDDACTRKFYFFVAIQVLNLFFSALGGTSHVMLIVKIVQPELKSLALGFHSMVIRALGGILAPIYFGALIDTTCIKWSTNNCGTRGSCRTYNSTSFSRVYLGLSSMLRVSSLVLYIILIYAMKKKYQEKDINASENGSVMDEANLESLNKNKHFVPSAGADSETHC", "assay": "Inhibition of OATP1B1 (unknown origin)"}, "[16]": {"assay": "Half life in Sprague-Dawley rat at 5 mg/kg, po by LC-MS/MS analysis", "conditions": "in vivo"}, "[17]": {"assay": "AUC (0 to infinity) in Beagle dog at 1 mg/kg, iv by LC-MS/MS analysis", "format": "ADME, organism-based, Canis lupus familiaris", "set-up": "time infinity, route intravenous, dose 1 mg/kg", "conditions": "in vivo", "procedure,_shortened": "as §5"}, "Cytochrome P450 2C9": {"target": "Cytochrome P450 2C9 (Homo sapiens, UniProt P11712)", "sequence (P11712 whole entry)": "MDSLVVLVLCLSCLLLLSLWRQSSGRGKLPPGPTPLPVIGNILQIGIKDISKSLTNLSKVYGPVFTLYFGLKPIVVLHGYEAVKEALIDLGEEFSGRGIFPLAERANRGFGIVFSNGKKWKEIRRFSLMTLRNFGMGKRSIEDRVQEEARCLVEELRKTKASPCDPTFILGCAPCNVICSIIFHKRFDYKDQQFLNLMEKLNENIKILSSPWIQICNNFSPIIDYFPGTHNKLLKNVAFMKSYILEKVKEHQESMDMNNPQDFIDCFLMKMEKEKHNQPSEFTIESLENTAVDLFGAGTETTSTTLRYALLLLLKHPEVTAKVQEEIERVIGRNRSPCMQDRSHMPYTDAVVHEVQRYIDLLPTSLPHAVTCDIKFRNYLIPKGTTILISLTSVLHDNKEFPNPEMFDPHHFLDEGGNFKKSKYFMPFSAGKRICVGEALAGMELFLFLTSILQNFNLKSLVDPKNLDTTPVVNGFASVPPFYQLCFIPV", "assay": "Inhibition of CYP2C9 (unknown origin)", "format": "ADME"}, "Cytochrome P450 2C19": {"target": "Cytochrome P450 2C19 (Homo sapiens, UniProt P33261)", "sequence (P33261 whole entry)": "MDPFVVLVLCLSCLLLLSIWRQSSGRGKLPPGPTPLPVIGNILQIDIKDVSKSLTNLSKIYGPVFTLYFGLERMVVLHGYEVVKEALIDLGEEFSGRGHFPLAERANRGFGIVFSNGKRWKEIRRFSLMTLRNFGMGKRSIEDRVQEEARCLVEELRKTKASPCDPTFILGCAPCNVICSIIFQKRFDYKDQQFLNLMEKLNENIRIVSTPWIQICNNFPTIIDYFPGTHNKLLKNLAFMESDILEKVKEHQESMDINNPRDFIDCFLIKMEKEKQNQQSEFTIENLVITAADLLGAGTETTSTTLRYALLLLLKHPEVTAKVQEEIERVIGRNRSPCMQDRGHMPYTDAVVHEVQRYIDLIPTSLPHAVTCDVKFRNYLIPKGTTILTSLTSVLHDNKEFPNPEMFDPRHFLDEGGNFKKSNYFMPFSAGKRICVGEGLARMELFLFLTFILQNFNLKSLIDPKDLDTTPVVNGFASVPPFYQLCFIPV", "assay": "Inhibition of CYP2C19 (unknown origin)", "format": "ADME"}, "Cytochrome P450 2C8": {"target": "Cytochrome P450 2C8 (Homo sapiens, UniProt P10632)", "sequence (P10632 whole entry)": "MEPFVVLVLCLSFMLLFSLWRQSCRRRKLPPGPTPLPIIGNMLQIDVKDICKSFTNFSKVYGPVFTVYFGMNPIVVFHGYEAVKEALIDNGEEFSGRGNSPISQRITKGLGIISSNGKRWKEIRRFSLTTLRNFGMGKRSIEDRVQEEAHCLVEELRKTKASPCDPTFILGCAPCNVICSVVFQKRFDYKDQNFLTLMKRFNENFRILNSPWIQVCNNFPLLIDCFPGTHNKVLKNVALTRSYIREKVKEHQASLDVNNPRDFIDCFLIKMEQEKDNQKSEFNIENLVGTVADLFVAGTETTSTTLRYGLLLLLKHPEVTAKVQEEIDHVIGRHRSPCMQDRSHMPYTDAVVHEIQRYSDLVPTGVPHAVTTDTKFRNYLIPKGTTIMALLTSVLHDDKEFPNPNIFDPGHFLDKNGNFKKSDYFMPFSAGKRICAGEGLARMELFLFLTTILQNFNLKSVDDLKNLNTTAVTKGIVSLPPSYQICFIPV", "assay": "Inhibition of CYP2C8 (unknown origin)", "format": "ADME"}, "[18]": {"assay": "AUC (0 to infinity) in Beagle dog at 2 mg/kg, po by LC-MS/MS analysis", "format": "ADME, organism-based, Canis lupus familiaris", "set-up": "route oral, time infinity, dose 2 mg/kg", "conditions": "in vivo", "procedure,_shortened": "as §5"}, "[19]": {"assay": "Tmax in ICR mouse at 10 mg/kg, po by LC-MS/MS analysis", "format": "ADME, organism-based", "conditions": "in vivo", "procedure,_shortened": "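Three ICR mice per arm. iv dose 1 mg/kg in 5% DMA in water; oral dose 10 mg/kg in 0.5% MC. Plasma was processed by protein precipitation, diluted with water and quantified by LC-MS/MS (C18 column, acetonitrile/0.1% formic acid gradient). Values are means of three animals.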"}, "[20]": {"assay": "Half life in ICR mouse at 1 mg/kg, iv by LC-MS/MS analysis", "format": "ADME, organism-based", "conditions": "in vivo", "procedure,_shortened": "as §1"}, "[21]": {"assay": "Drug level in C57BL/6 mouse plasma at 10 mg/kg, po after 1 hrs", "format": "ADME, organism-based", "procedure,_shortened": "as §3"}, "[22]": {"assay": "Toxicity in BALB/c nude mouse xenografted with human NCI-H209 cells assessed as induction of body weight loss at […], po BID for 28 days and co-treated with 50 mg/kg, po QD TMZ for 5 consecutive days at start of study and again 14 days later relative to TMZ alone", "format": "organism-based", "conditions": "in vivo, dose 0.75 mg/kg, time 28 day"}, "[23]": {"assay": "Tmax in Beagle dog at 2 mg/kg, po by LC-MS/MS analysis", "format": "ADME, organism-based, Canis lupus familiaris", "conditions": "in vivo", "procedure,_shortened": "as §4"}, "[24]": {"target": "Solute carrier family 22 member 6 (Homo sapiens, UniProt Q4U2R8)", "sequence (Q4U2R8 whole entry)": "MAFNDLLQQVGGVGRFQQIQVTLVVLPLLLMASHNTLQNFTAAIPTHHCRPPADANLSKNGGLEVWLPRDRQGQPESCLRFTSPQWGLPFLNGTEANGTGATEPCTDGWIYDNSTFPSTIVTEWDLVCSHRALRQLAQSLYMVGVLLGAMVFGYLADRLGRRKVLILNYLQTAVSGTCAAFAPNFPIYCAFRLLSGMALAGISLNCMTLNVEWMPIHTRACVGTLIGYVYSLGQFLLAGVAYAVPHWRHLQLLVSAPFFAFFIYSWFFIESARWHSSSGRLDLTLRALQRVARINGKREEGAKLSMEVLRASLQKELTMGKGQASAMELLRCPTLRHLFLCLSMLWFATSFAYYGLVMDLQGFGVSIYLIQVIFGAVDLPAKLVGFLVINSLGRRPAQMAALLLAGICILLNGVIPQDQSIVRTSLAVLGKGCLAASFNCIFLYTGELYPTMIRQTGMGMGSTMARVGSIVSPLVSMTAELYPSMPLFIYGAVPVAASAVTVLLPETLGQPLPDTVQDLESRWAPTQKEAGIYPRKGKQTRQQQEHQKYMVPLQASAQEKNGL", "assay": "Inhibition of OAT1 (unknown origin)"}, "[25]": {"assay": "Toxicity in BALB/c nude mouse xenografted with human MDA-MB-436 cells assessed as induction of body weight loss at 1.6 to […], po BID for 28 days followed by treatment was interruption and monitored for additional 2 months", "format": "organism-based", "conditions": "in vivo, dose 1.6-3.1 mg/kg, time 28 day"}, "[26]": {"target": "Protein mono-ADP-ribosyltransferase PARP6 (Homo sapiens, UniProt Q2NL67)", "sequence (Q2NL67 whole entry, canonical isoform)": "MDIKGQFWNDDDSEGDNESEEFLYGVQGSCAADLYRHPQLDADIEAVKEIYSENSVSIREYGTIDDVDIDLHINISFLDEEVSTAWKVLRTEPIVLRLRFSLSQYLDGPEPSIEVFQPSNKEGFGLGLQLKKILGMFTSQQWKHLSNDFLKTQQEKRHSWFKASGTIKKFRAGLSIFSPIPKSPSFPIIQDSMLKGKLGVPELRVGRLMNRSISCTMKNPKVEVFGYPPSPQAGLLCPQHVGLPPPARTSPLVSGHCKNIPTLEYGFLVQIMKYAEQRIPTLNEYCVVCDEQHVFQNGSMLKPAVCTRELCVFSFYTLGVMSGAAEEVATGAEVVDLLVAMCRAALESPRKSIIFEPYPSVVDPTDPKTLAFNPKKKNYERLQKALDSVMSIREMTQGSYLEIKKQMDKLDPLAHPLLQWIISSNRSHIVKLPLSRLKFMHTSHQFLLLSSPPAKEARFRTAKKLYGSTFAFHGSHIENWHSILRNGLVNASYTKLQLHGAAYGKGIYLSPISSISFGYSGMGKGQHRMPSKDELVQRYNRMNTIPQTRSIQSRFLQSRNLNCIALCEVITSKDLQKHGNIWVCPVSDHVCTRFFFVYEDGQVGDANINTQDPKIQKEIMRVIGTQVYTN", "assay": "Inhibition of PARP-6 (unknown origin) pre-incubated for 30 mins before addition of activated DNA and NAD by chemiluminescent assay", "procedure,_shortened": "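Chemiluminescent kit assay. Histone-coated wells were incubated for 30 min with the PARP isoform and increasing inhibitor concentrations. A substrate mix of NAD plus biotinylated NAD with activated DNA was then added. The biotinylated PARylation product was read with streptavidin-HRP and HRP substrate. IC50 was taken from residual enzyme activity across the concentration series.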"}, "[27]": {"assay": "Half life in ICR mouse at 10 mg/kg, po by LC-MS/MS analysis", "format": "ADME, organism-based", "conditions": "in vivo", "procedure,_shortened": "as §1"}},
  "data": [
    {"smiles": "C[C@]12CCCN1CC1=NNC(=O)c3cc(F)cc4[nH]c2c1c34", "note": "[PAMIPARIB]", "values": [
      {"measurement": "half-life", "setting": "[1]", "value": 5.3, "unit": "h"},
      {"measurement": "CL", "setting": "[2]", "value": 29.9, "unit": "mL/min/kg"},
      {"measurement": "Papp A→B", "setting": "[3]", "value": 30.3, "unit": "×10⁻⁶ cm/s"},
      {"measurement": "EC50", "setting": "[4]", "value": 0.0538, "unit": "µM"},
      {"measurement": "AUC", "setting": "[5]", "value": 5521, "unit": "ng·h/mL"},
      {"measurement": "EC50", "setting": "HCC1395", "value": 0.0425, "unit": "µM"},
      {"measurement": "IC50", "setting": "Cytochrome P450 2D6", "value": "> 10", "unit": "µM"},
      {"measurement": "AUC(0-inf)", "setting": "[6]", "value": 3470, "unit": "ng·h/mL"},
      {"measurement": "fraction unbound", "setting": "[7]", "value": 0.21},
      {"measurement": "concentration at 4 h", "setting": "[8]", "value": 707, "unit": "ng/mL"},
      {"measurement": "fraction unbound", "setting": "[9]", "value": 0.15},
      {"measurement": "BPR", "setting": "[10]", "value": 18.9, "unit": "%"},
      {"measurement": "concentration at 2 h", "setting": "[11]", "value": 252, "unit": "ng/g"},
      {"measurement": "Vd", "setting": "[12]", "value": 2.09, "unit": "L/kg"},
      {"measurement": "half-life", "setting": "[13]", "value": 3.62, "unit": "h"},
      {"measurement": "microsomal CLint", "setting": "[14]", "value": 9.5, "unit": "µL/min/mg"},
      {"measurement": "IC50", "setting": "[15]", "value": 19.4, "unit": "µM"},
      {"measurement": "half-life", "setting": "[16]", "value": 5.5, "unit": "h"},
      {"measurement": "AUC(0-inf)", "setting": "[17]", "value": 1080, "unit": "ng·h/mL"},
      {"measurement": "IC50", "setting": "Cytochrome P450 2C9", "value": "> 10", "unit": "µM"},
      {"measurement": "IC50", "setting": "Cytochrome P450 2C19", "value": "> 10", "unit": "µM"},
      {"measurement": "IC50", "setting": "Cytochrome P450 2C8", "value": "> 10", "unit": "µM"},
      {"measurement": "AUC(0-inf)", "setting": "[18]", "value": 1600, "unit": "ng·h/mL"},
      {"measurement": "Tmax", "setting": "[19]", "value": 0.583, "unit": "h"},
      {"measurement": "half-life", "setting": "[20]", "value": 3.95, "unit": "h"},
      {"measurement": "concentration at 1 h", "setting": "[21]", "value": 3530, "unit": "ng/mL"},
      {"measurement": "Activity", "setting": "[22]", "value": "Non-Toxic"},
      {"measurement": "Tmax", "setting": "[23]", "value": 0.417, "unit": "h"},
      {"measurement": "IC50", "setting": "[24]", "value": 47.8, "unit": "µM"},
      {"measurement": "Activity", "setting": "[25]", "value": "Non-Toxic"},
      {"measurement": "IC50", "setting": "[26]", "value": "> 100", "unit": "µM"},
      {"measurement": "half-life", "setting": "[27]", "value": 3.16, "unit": "h"}
    ]}
  ]
}
